# Results gathered from unrelated publications.
# Lines come from different studies, so protocols differ. pIC50: −log10 of the molar value.
# Organism: Plasmodium falciparum
# Effect on: parasite growth
Compound,assay,test system,conditions,endpoint,value
C[C@@H]1CC[C@H]2[C@@H](C)C(=O)O[C@@H]3O[C@@]4(C)CC[C@@H]1[C@]32OO4,,D6,"72 h, blood stage",IC50,0.0047 µg/mL
NCCCNc1nc2cc(Br)ccc2n1Cc1ccccc1,,NF54,blood stage,pIC50,6.42
Cc1ccc(-c2ccc3ncc4c(c3c2)n(-c2cccc(C(F)(F)F)c2)c(=O)n4C)cn1,resazurin,3D7,gametocyte,pIC50,> 7.00
C[C@@]12CC[C@@H](O)[C@]3(C)C4=CC(=O)OCC4=C[C@@H](OC1=O)C23 (stereo partly shown),,D6,"72 h, blood stage",IC50,0.9 µg/mL
O=C(Nc1ccccc1C(=O)O)c1ccc(-c2ccc(F)cc2)cc1,resazurin,NF54,"48 h, gametocyte",pIC50,< 5.00
COc1cccc2c(=O)c(C)c(-c3ccc(Cc4ccc(OC(F)(F)F)cc4)cc3)[nH]c12,,3D7,blood stage,pIC50,< 6.46
COc1nc2ccc(Br)cc2cc1[C@@H](c1ccccc1)[C@@](O)(CCN(C)C)c1cccc2ccccc12,SYBR Green,,blood stage,pIC50,5.96
CCN(CC)CCCC(C)Nc1ccnc2cc(Cl)ccc12 (stereo not shown),,D6,blood stage,IC50,0.016 µg/mL
COC1=CC(c2ccc[nH]2)=NC1=Cc1ccc(CCCCCCCCCCCO)[nH]1,,D6,blood stage,pIC50,7.23
NCCCNc1nc2ccccc2n1Cc1ccccc1,,NF54,blood stage,pIC50,5.39
O=C(O)c1ccccc1NC(=O)c1ccccc1-c1ccccc1,resazurin,NF54,"48 h, gametocyte",pIC50,< 5.00
C#CCCCCCCCCCCCC(O)CC(O)CO (stereo not shown),,D6,blood stage,IC50,25.9 µg/mL
CC(C)Cn1c(=O)n(C)c(=O)c2c(-c3cncn3C)n(Cc3cccc4ccccc34)nc21,SYBR Green,,blood stage,pIC50,5.32
NCCNc1nc2cc(Cl)ccc2n1Cc1ccccc1,,NF54,blood stage,pIC50,6.61
COC1=CC(c2ccc[nH]2)=NC1=Cc1ccc(CCCCCCCCCCCCO)[nH]1,,D6,blood stage,pIC50,7.42
c1ccc(Oc2ccc(-c3cc(C4CCOCC4)[nH]n3)cc2)cc1,SYBR Green,,blood stage,pIC50,4.15
Clc1ccc2c(c1)nc(NCCNCc1ccccc1)n2Cc1ccccc1,,NF54,blood stage,pIC50,7.07
Cc1cc(NC(=O)Nc2ccc3c(c2)OC(F)(F)O3)cc(C(F)(F)F)n1,,NF54,blood stage,pIC50,6.54
COC(=O)c1ccc2c(c1)nc(C1CCNCC1)n2Cc1ccccc1,,NF54,blood stage,pIC50,5.42
O=C(O)c1ccc(F)cc1NC(=O)c1ccccc1-c1ccccc1,resazurin,NF54,"48 h, gametocyte",pIC50,< 5.00
O=C1C(O)=C([C@H]2CC[C@H](c3ccc(Cl)cc3)CC2)C(=O)c2ccccc21,,3D7,"72 h, blood stage",pIC50,9.40
COC(=O)c1cccc(-c2nc3c(N4CCC(N5CCN(C)CC5)CC4)nccc3[nH]2)c1,,NF54,blood stage,pIC50,> 7.00
CCN(CC)CCCC(C)Nc1ccnc2cc(Cl)ccc12 (stereo not shown),,D10,72 h,pIC50,7.70
Cc1ccc2oc(-c3cc(NC(=O)Cc4ccccc4)ccc3Cl)nc2c1,SYBR Green,,blood stage,pIC50,4.63
CCCCCCCc1c(O)cc(CC=C(C)C)c(O)c1C=O,,W2,"72 h, drug-resistant strain, blood stage",IC50,2.7 µg/mL
